Consider 71 compounds from ChEMBL document CHEMBL4513216, “Probing the Open Global Health Chemical Diversity Library for Multistage-Active Starting Points for Next-Generation Antimalarials” (ACS Infect Dis, 2020).

This data set is described as follows: Toxicity liver stage against HepG2, at 10uM. It counts as cell-based. Further details: test concentration 10 uM, cell line HepG2-A16-CD81EGFP. The note with it: human, HepG2-A16-CD81EGFP cells; read-out: INHIBITION
The procedure, abridged: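 Uninfected HepG2-A16-CD81EGFP cells, 3 × 10^3 per well, 1536-well, plated on prespotted compound at 10 μM final, parasite-free screening media added to match infected plates; puromycin 10 μM positive, DMSO 0.5% negative; run in parallel with 48 h PbLuc assay at 37 °C, 5% CO2; viability by CellTiter-Glo luminescence, normalized to controls.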
Turning to `CC(=O)N1CCC2(CCN(C(=O)c3ccc(Cl)c(C(F)(F)F)c3)C2)C1` (stereo unspecified), the cytotoxicity at 10 µM was -85.8%.

In the case of `O=C1OC2(CCNCC2)CN1CC(=O)N1CCCC1c1nccs1` (stereo unspecified), the cytotoxicity at 10 µM was -4.92%.

As for `Cc1cc(C)n(-c2cncc(NCCNC(=O)CC3CCCC3)n2)n1`, the cytotoxicity at 10 µM is -5.71%.

Regarding `COc1cc(CNC(=O)Nc2nnc(C(C)C)s2)ccn1`, the cytotoxicity at 10 µM was -8.24%.

As for `Fc1cnc(N2CCN3C[C@H](Oc4cccnc4)C[C@H]3C2)nc1`, the cytotoxicity at 10 µM was 13.1%.

As to `Cc1ncc2c(n1)CCCC2NC(=O)c1ccccc1Cn1cncn1` (stereo unspecified), the cytotoxicity at 10 µM is -24.4%.

Consider `O=C(N[C@@H]1CN[C@H]2CCCO[C@H]21)c1cccnc1`, for which the cytotoxicity at 10 µM worked out at 5.25%.

On to `CN1CCN(C(=O)c2cn(-c3ccc(C(F)(F)F)cn3)nn2)CC1`, for which the cytotoxicity at 10 µM is -63%.

Take `Cc1nc(C2CCCN2Cc2ccc(S(=O)(=O)N(C)C)o2)no1` (stereo unspecified): the cytotoxicity at 10 µM was -2.53%.

Turning to `O=C(NCCCN1CCCCC1)c1n[nH]c(=O)c2ccccc12`, the cytotoxicity at 10 µM was -30.9%.

For the compound `CC(C)(C)C(NCC(=O)N1CCNC(=O)C1)c1ccccc1` (stereo unspecified), the cytotoxicity at 10 µM is -10.7%.

`Cc1ccc2c(n1)N(CC1CC1)CCN(C(=O)c1ccncc1F)C2`: the cytotoxicity at 10 µM was -0.182%.

As to `CCN1CCN(Cc2c(-c3ccco3)[nH]c3ncccc23)CC1`, the cytotoxicity at 10 µM is -5.91%.

With `COc1ccccc1OC1CCN(Cc2cccnc2)CC1`, the cytotoxicity at 10 µM was -1.7%.

Turning to `CC(C)c1nc(C2CCCN2C(=O)c2ccc3nncn3c2)no1` (stereo unspecified), the cytotoxicity at 10 µM is -10.3%.

For the compound `Cc1nc2[nH]cnc(Nc3cnn(C)c3)c-2n1`, the cytotoxicity at 10 µM is 5.59%.

Consider `O=C(c1ncc(F)cc1F)N1CCC(c2ncc[nH]2)CC1`, for which the cytotoxicity at 10 µM is -3.73%.

Regarding `CCc1cnc(C)nc1NC(CC)c1ncnn1CC` (stereo unspecified), the cytotoxicity at 10 µM was -10.2%.

`CC(C)c1ccc(S(=O)(=O)N2CSCC2C(=O)NCC(F)(F)F)cc1` (stereo unspecified): the cytotoxicity at 10 µM was -13.3%.

As to `CCc1cnc(C)nc1NCCSc1nnc(C)n1CC`, the cytotoxicity at 10 µM is -4.19%.

With `Cc1nc[nH]c1CN1CCC(CNC(=O)c2cccc3cnccc23)C1` (stereo unspecified), the cytotoxicity at 10 µM was -10.1%.

For `O=C(c1cnccn1)N1CCC(F)(F)C2(CCN(c3ccccn3)C2)C1` (stereo unspecified), the cytotoxicity at 10 µM stood at 11.9%.

Regarding `c1ccc(-c2cnc(CN(Cc3cccnc3)CC3CCCO3)o2)cc1` (stereo unspecified), the cytotoxicity at 10 µM turned out to be 17.5%.

Regarding `O=C(c1ccccc1)N1CCOC2CNCC[C@H]21` (stereo partly specified), the cytotoxicity at 10 µM is -114%.

With `CNc1cc(C2CN(CC(=O)N(C)C)CCO2)nc(C)n1` (stereo unspecified), the cytotoxicity at 10 µM is -14.4%.

For `Cc1ccc(-c2nnc(C(C)NCCn3cc(C)cn3)o2)cc1` (stereo unspecified), the cytotoxicity at 10 µM is -15.8%.

For the compound `COCCN(C)C[C@@H]1CN(C(=O)c2ccc(SC)cc2)C[C@@H]1CO`, the cytotoxicity at 10 µM was found to be 4.44%.

With `Cc1ccc(F)c(NC(=O)NCCCn2nc3ccccn3c2=O)c1`, the cytotoxicity at 10 µM is -13.3%.

As for `Cc1c(Br)cccc1C(=O)NCC1CCNCC1`, the cytotoxicity at 10 µM was -16%.

Turning to `c1cncc(OCCNC2Cc3ccccc3C2)c1`, the cytotoxicity at 10 µM stood at 4.32%.

Regarding `Cc1cc(-c2cnc(N3CCC(O)CC3)nc2C(C)C)on1`, the cytotoxicity at 10 µM amounted to 66.4%.

For `COCCN(C)C(=O)Nc1ccc2c(ccn2CCOC)c1`, the cytotoxicity at 10 µM was -3.83%.

`CCS(=O)(=O)N1CCC[C@]2(C(=O)N(C)C)CN(c3ccccn3)C[C@@H]2C1`: the cytotoxicity at 10 µM is -8.93%.

For the compound `Cc1cc(Nc2nc(C)cc(C)n2)cc(C2CCCN2)n1` (stereo unspecified), the cytotoxicity at 10 µM stood at 0.407%.

In the case of `COc1ccc(C(=O)C2CCCN(Cc3ccncc3)C2)cc1OC` (stereo unspecified), the cytotoxicity at 10 µM is -0.677%.

Turning to `Fc1ccc(-c2cnc(CNC3CCc4ncnn4C3)o2)cc1` (stereo unspecified), the cytotoxicity at 10 µM is -0.174%.

As to `Cc1noc2nc3c(c(C(=O)/N=c4\[nH]ncs4)c12)CCC3`, the cytotoxicity at 10 µM was -0.493%.

In the case of `O=C(CC1CCCC1)NCCn1ccc(-c2ccncc2)n1`, the cytotoxicity at 10 µM was determined as 5.97%.

As to `COc1cc(C)c(S(=O)(=O)NCc2cccnc2N(C)C)c(C)c1`, the cytotoxicity at 10 µM was 12.2%.

In the case of `Cc1nn(CCO)cc1CN1CCCC1c1nc2c(C)cccc2[nH]1` (stereo unspecified), the cytotoxicity at 10 µM turned out to be 3.83%.

Regarding `CN(C)CC1CN(c2ccc(C#N)cn2)CCO1` (stereo unspecified), the cytotoxicity at 10 µM was -4.67%.

For `COc1ccccc1C(O)CNC(=O)NCc1csc(C)n1` (stereo unspecified), the cytotoxicity at 10 µM was -5.34%.

In the case of `CN(Cc1ccccc1)c1cnn(CC2COCCO2)c(=O)c1` (stereo unspecified), the cytotoxicity at 10 µM is -12.4%.

As to `Cc1cc(N(C)C)nc(N2CCCC2c2cc(C)on2)n1` (stereo unspecified), the cytotoxicity at 10 µM was -2.38%.

For `O=C(NCc1cccnc1-n1cccn1)C1CC(=O)N(CC2CC2)C1` (stereo unspecified), the cytotoxicity at 10 µM worked out at 2.77%.

For `NCc1ccccc1Sc1ccc(O)cc1`, the cytotoxicity at 10 µM was found to be 1.31%.

With `CC(C)OCCN1CCC(Nc2ncc(Br)cn2)CC1`, the cytotoxicity at 10 µM stood at 2.83%.

As to `Cc1ccc(CN[C@@H]2CO[C@H](CNS(=O)(=O)c3ccccc3)[C@H]2O)cc1`, the cytotoxicity at 10 µM was -10.1%.

Consider `Cc1[nH]nc2ncc(C(=O)N3CCN(CCC(C)C)CC3)cc12`, for which the cytotoxicity at 10 µM came to 0.977%.

With `Cc1noc(CCCC(=O)N2CCN(C)CC2c2ccccc2)n1` (stereo unspecified), the cytotoxicity at 10 µM is -6.73%.

In the case of `FC1(F)CCN(Cc2ccccn2)CC12CCN(c1ncccn1)C2` (stereo unspecified), the cytotoxicity at 10 µM was -95.8%.

On to `Cc1cc(C)n(C2CCCN(C(=O)CCNc3ncccn3)C2)n1` (stereo unspecified), for which the cytotoxicity at 10 µM was -2.53%.

In the case of `C=C(C)CN1CCC(NC(=O)NCCc2cccc(C(N)=O)c2)CC1`, the cytotoxicity at 10 µM amounted to 11.4%.

Take `Cc1nnc(CN(C)CC(=O)N2CCCC(C)CC2)n1C` (stereo unspecified): the cytotoxicity at 10 µM was 10.6%.

As to `Cn1ccc(CN2CCCC23CCN(Cc2nccn2C)CC3)n1`, the cytotoxicity at 10 µM is -109%.

As for `Cc1ccsc1C(=O)N(C)Cc1ccncc1`, the cytotoxicity at 10 µM was -4.54%.

On to `CCn1cnnc1CNC(=O)NC(C)c1ccccn1` (stereo unspecified), for which the cytotoxicity at 10 µM is -17.6%.

Take `COC1COC2(CCN(CC3CCOCC3)CC2)C1` (stereo unspecified): the cytotoxicity at 10 µM is -110%.

As for `Cc1nc(-c2cccnc2)ncc1C(=O)N1CCC(c2ncc[nH]2)CC1`, the cytotoxicity at 10 µM came out at 0.626%.

As to `Cc1cccc(S(=O)(=O)N2C[C@@H]3C[C@@H](c4nnc(C)[nH]4)O[C@@H]3C2)c1`, the cytotoxicity at 10 µM is 9.59%.

Regarding `CCC[C@H]1CN(Cc2cncn2C)C[C@@H]1NC(=O)C1(COC)CCC1`, the cytotoxicity at 10 µM is -8.26%.

As for `O=C1NCCCCC1NC(=O)C1(c2cccc(Cl)c2)CC1` (stereo unspecified), the cytotoxicity at 10 µM turned out to be 2.68%.

Consider `c1ccc(-c2cccc(-c3ccn(CCN4CCCCC4)n3)c2)nc1`, for which the cytotoxicity at 10 µM was -4.73%.

Consider `CC(C)NC(=O)N1CCC2(COCc3cnc(-c4cccnc4)nc32)C1` (stereo unspecified), for which the cytotoxicity at 10 µM is 1.77%.

For the compound `Cc1ccccc1-n1c(C)cc(C(=O)N2CCn3c(C)nnc3C2)c1C`, the cytotoxicity at 10 µM was -8.51%.

Take `CS(=O)(=O)NC1CCCN(C(=O)c2cccnc2)C1` (stereo unspecified): the cytotoxicity at 10 µM is -3.75%.

Regarding `O=C(c1ccco1)N1C[C@@H]2OCCN(CCN3CCCC3)[C@@H]2C1`, the cytotoxicity at 10 µM amounted to 1.54%.

In the case of `CCn1cc2c(n1)C(COC)CN(C(=O)COc1ccccc1C)C2` (stereo unspecified), the cytotoxicity at 10 µM came out at 0.719%.

Consider `Cn1cc(NC(=O)CNC(=O)N2CCN(c3ccc(F)cc3)CC2)cn1`, for which the cytotoxicity at 10 µM came out at 2.27%.

In the case of `CC(NC(=O)NCCN1CCCCCC1=O)c1ccc(Cl)s1` (stereo unspecified), the cytotoxicity at 10 µM is -0.331%.

In the case of `Cn1cc(S(=O)(=O)N(Cc2ccc(F)cc2F)C2CC2)cc1C(N)=O`, the cytotoxicity at 10 µM stood at 5.68%.
